Compound activity from PubChem BioAssay.
STAT1 activator = increases IFN-gamma driven STAT1 reporter signal. NIH 3T3 STAT1-luciferase reporter, luminescence; 100% = IFN-gamma alone, no compound. activation (% of control), % at 5.5 µM. 200,000 tested, 2.6% active. AID 932;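 active = activation above the screen-wide mean activation plus 3 SD, cut at about 130% in these data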
STAT3 inh = STAT3 signaling inhibition; U3A cells, IL-6 STAT3-luciferase reporter, luminescence; host cell line lacks STAT1; inhibition, % at 5.5 µM; 190,000 tested, 0.89% active;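 active = inhibition above the mean inhibition across all screened compounds plus 3 SD, cut at about 44% in these data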
STAT1 blocker = reduces IFN-gamma driven STAT1 reporter signal; NIH 3T3 STAT1-luciferase reporter, luminescence; inhibition, % at 5.5 µM; 200,000 tested, 0.35% active; AID 920;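 active = inhibition above a set limit, the mean inhibition across all tested compounds plus 3 SD, cut at about 34% in these data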
APP 5'UTR act = activates APP 5'UTR luciferase reporter; SH-SY5Y APP 5'UTR luciferase reporter, luminescence; zero percent = DMSO vehicle wells; activation, % at 2 µM; 190,000 tested, 1% active;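 active = activation above a set limit, based on mean plus 3 SD of controls, cut at about 140% in these data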
NF-kB neuron act = raises NF-kB expression in human neuronal cells. NF-kB reporter expression; hits give high values. fold change at 12.5 µM. 190,000 tested, 1.6% active. AID 1239; in the data active = fold change above about 3.3
STAT3 activator = increases IL-6 driven STAT3 reporter signal | U3A cells, IL-6 STAT3-luciferase reporter, luminescence; 100% = signal with IL-6 EC80 alone | activation (% of control), % at 5.6 µM | 190,000 tested, 0.91% active;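 active = activation above the screen-wide mean of compound activation plus 3 SD, cut at about 130% in these data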
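System – human U3A cells carrying STAT3-luciferase construct · Probe or stimulus – Interleukin-6, 33 ng/mL · Schedule – compound 1 h, then IL-6 6 h at 37 °C · Signal – luminescence from STAT3-driven luciferase reporter · Evaluation – percent of IL-6-only median luminescence · Benchmarks – IL-6-only high control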
A number is an active result. In the library only some 5.1% were active in any assay of this set; here they are far more common.

`N#Cc1c(SCc2nc3ccccc3[nH]2)nc2c(c1C(F)(F)F)CCC2` gave STAT1 activator inactive, STAT3 inh inactive, STAT1 blocker inactive, APP 5'UTR act inactive and STAT3 activator 174.
`O=C(CCc1ccccc1)Nc1ccc(Cl)cn1` gave STAT1 activator 130.1, STAT3 inh inactive, STAT1 blocker inactive, APP 5'UTR act inactive, NF-kB neuron act inactive and STAT3 activator inactive.
O=C(Nc1ccc(F)cc1F)c1cc2nc3c(c(C(F)(F)F)n2n1)CCCC3 was read as STAT1 activator inactive, STAT3 inh inactive, STAT1 blocker inactive, APP 5'UTR act 173.4, NF-kB neuron act inactive and STAT3 activator inactive.
`N/C(=N\OC(=O)c1cccs1)c1cccc(Br)c1` gave STAT1 activator 136, STAT3 inh inactive, STAT1 blocker inactive, APP 5'UTR act inactive, NF-kB neuron act inactive and STAT3 activator inactive.
Screening Cc1ccc2oc(-c3cccc(NC(=S)NC(=O)c4cccs4)c3)nc2c1 returned STAT1 activator inactive, STAT3 inh inactive, STAT1 blocker inactive, APP 5'UTR act inactive, NF-kB neuron act inactive and STAT3 activator inactive.
For Cc1cc(C)nc(NC(=S)Nc2ccccc2)n1 the results were STAT1 activator inactive, STAT3 inh inactive, STAT1 blocker inactive, APP 5'UTR act inactive and STAT3 activator inactive.
`O=C(c1ccc2c(c1)OCO2)C1CCCN(Cc2cn[nH]c2-c2ccccc2)C1` (centres undefined) gave STAT1 activator inactive, STAT3 inh inactive, STAT1 blocker inactive, APP 5'UTR act inactive, NF-kB neuron act inactive and STAT3 activator inactive.
For CCc1c(C)nc2cc(-c3ccc(OC)cc3)[nH]n2c1=O the results were STAT1 activator 129.9, STAT3 inh inactive, STAT1 blocker inactive, APP 5'UTR act inactive, NF-kB neuron act inactive and STAT3 activator inactive.
For CCOc1cc(S(=O)(=O)n2ccnc2)ccc1Cl the results were STAT1 activator inactive, STAT3 inh inactive, STAT1 blocker inactive, APP 5'UTR act inactive, NF-kB neuron act 3.6 and STAT3 activator inactive.
Screening O=C(N/C(=C\c1cccc([N+](=O)[O-])c1)C(=O)N1CCOCC1)c1ccc([N+](=O)[O-])cc1 returned STAT1 activator 130.6, STAT3 inh inactive, STAT1 blocker inactive, APP 5'UTR act inactive, NF-kB neuron act inactive and STAT3 activator inactive.
For C=CCOc1ccccc1CNc1ccc2c(c1)OCCO2 the results were STAT1 activator inactive, STAT3 inh 70, STAT1 blocker 43, APP 5'UTR act inactive, NF-kB neuron act inactive and STAT3 activator inactive.
For CCCCCn1ccc(=O)c2c(C(F)(F)F)nccc21 the results were STAT1 activator inactive, STAT3 inh inactive, STAT1 blocker inactive, APP 5'UTR act inactive, NF-kB neuron act inactive and STAT3 activator inactive.
For O=C(Nc1ccccc1C(=O)O)c1ccc2ccccc2n1 the results were STAT1 activator inactive, STAT3 inh inactive, STAT1 blocker inactive, APP 5'UTR act inactive, NF-kB neuron act inactive and STAT3 activator inactive.
Screening CCC/C(=N\NC(=O)c1csc(C)c1C)c1cccs1 returned STAT1 activator inactive, STAT3 inh inactive, STAT1 blocker inactive, APP 5'UTR act inactive, NF-kB neuron act inactive and STAT3 activator inactive.
For O=C(O)c1cccc(N/N=C/c2cc(Br)cc(Br)c2O)c1 the results were STAT1 activator 131, STAT3 inh inactive, STAT1 blocker inactive, APP 5'UTR act inactive, NF-kB neuron act inactive and STAT3 activator inactive.
CCCSc1nnc(NC(=O)Nc2ccccc2)s1 was read as STAT1 activator inactive, STAT3 inh inactive, STAT1 blocker inactive, APP 5'UTR act inactive, NF-kB neuron act inactive and STAT3 activator inactive.
Screening CN1CCN(C(=O)c2ccc(CS(=O)(=O)c3c(Cl)cccc3Cl)o2)CC1 returned STAT1 activator inactive, STAT3 inh inactive, STAT1 blocker inactive, APP 5'UTR act inactive, NF-kB neuron act inactive and STAT3 activator inactive.
CCCn1c(O)c(C=Nc2ccccc2)sc1=S was read as STAT1 activator 138, STAT3 inh inactive, STAT1 blocker inactive, APP 5'UTR act inactive, NF-kB neuron act inactive and STAT3 activator inactive.
`N/C(=N\OC(=O)/C=C/c1ccccc1)c1ccccn1` gave STAT1 activator inactive, STAT3 inh inactive, STAT1 blocker inactive, APP 5'UTR act 160, NF-kB neuron act inactive and STAT3 activator inactive.
For CCC(=O)Oc1ccc(NC(=O)c2ccco2)cc1 the results were STAT1 activator inactive, STAT3 inh inactive, STAT1 blocker inactive, APP 5'UTR act inactive, NF-kB neuron act inactive and STAT3 activator inactive.
c1ccc2cc(CN3CCOCC3)ccc2c1 was read as STAT1 activator inactive, STAT3 inh inactive, STAT1 blocker inactive, APP 5'UTR act inactive, NF-kB neuron act inactive and STAT3 activator inactive.
`Cc1ccc(/C(N)=N/OC(=O)c2ccco2)cc1` gave STAT1 activator inactive, STAT3 inh inactive, STAT1 blocker inactive, APP 5'UTR act 162, NF-kB neuron act 5.2 and STAT3 activator inactive.
Screening Cc1cccc(-n2ncc3c(N)ncnc32)c1 returned STAT1 activator inactive, STAT3 inh inactive, STAT1 blocker inactive, APP 5'UTR act inactive, NF-kB neuron act inactive and STAT3 activator inactive.
Screening CSc1nnc2c(n1)[nH]c1c(C)cccc12 returned STAT1 activator inactive, STAT3 inh inactive, STAT1 blocker inactive, APP 5'UTR act inactive, NF-kB neuron act inactive and STAT3 activator inactive.
For CCOc1ccc2nc(N3CCC(C(=O)Nc4nnc(CC)s4)CC3)sc2c1 the results were STAT1 activator 134, STAT3 inh inactive, STAT1 blocker inactive, APP 5'UTR act inactive, NF-kB neuron act inactive and STAT3 activator inactive.
`O=C(Oc1ccc2ccccc2c1Br)N1CCCCCC1` gave STAT1 activator 135, STAT3 inh inactive, STAT1 blocker inactive, APP 5'UTR act 172, NF-kB neuron act inactive and STAT3 activator inactive.
Screening Cc1ccnc(NS(=O)(=O)c2ccc(NS(=O)(=O)c3ccccc3)cc2)n1 returned STAT1 activator inactive, STAT3 inh inactive, STAT1 blocker inactive, APP 5'UTR act inactive, NF-kB neuron act inactive and STAT3 activator inactive.
`CN(C)/C=C/C(=O)c1cccc(Cl)c1` gave STAT1 activator inactive, STAT3 inh inactive, STAT1 blocker inactive, APP 5'UTR act inactive, NF-kB neuron act inactive and STAT3 activator inactive.
Cc1ccc(OCC(=O)O/N=C(\N)c2cccnc2)cc1 was read as STAT1 activator inactive, STAT3 inh inactive, STAT1 blocker inactive, APP 5'UTR act inactive, NF-kB neuron act inactive and STAT3 activator inactive.
Screening CCOC(=O)C1(Cc2ccccc2Cl)CCN(C(=O)c2cnccn2)CC1 returned STAT1 activator 149, STAT3 inh inactive, STAT1 blocker inactive, APP 5'UTR act inactive, NF-kB neuron act inactive and STAT3 activator inactive.
O=C(NCc1cccs1)C(NS(=O)(=O)c1cccc2nsnc12)c1ccccc1 (centres undefined) was read as STAT1 activator inactive, STAT3 inh inactive, STAT1 blocker inactive, APP 5'UTR act inactive, NF-kB neuron act inactive and STAT3 activator inactive.
